Measurements: ChEMBL document CHEMBL1148218, “Structures of new beta-carboline-type alkaloids with antiallergic effects from Stellaria dichotoma(1,2)” (J Nat Prod, 2004)
Where a name gives a salt, the structure may show the parent alone.

Key:
[1] = tested on: RBL-2H3; assay: Inhibition of beta-hexosaminidase in anti-DNP IgE sensitized rat RBL2H3 cells at 100 uM after 10 mins; type: functional; conditions: RBL-2H3, 10 min
Method in brief: (§1)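 IgE-sensitized RBL-2H3 cells (2 × 10^5/well) in Siraganian buffer with 5.6 mM glucose, 1 mM CaCl2, 0.1% BSA, 10 min at 37 °C; sample in DMSO (final 0.1%) added for 10 min, then DNP-BSA (final 10 μg/mL). After 10 min supernatant reacted with 1 mM p-nitrophenyl-N-acetyl-β-D-glucosaminide, pH 4.5, 37 °C, 1 h; stopped at pH 10, A405. Percent inhibition; IC50 determined graphically.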

[2] = tested on: RBL-2H3; assay: Inhibition of anti-DNP IgE-induced TNFalpha production in rat RBL2H3 cells after 4 hrs by ELISA; type: functional, cell-based; conditions: RBL-2H3, 4 h
Method in brief: (§2)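 RBL-2H3 cells (2 × 10^5/well in MEM) sensitized with anti-DNP IgE, then stimulated with DNP-BSA antigen in presence of sample; TNF-α and IL-4 in medium measured 4 h later by rat ELISA. Percent inhibition calculated; IC50 read graphically.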

[3] = tested on: RBL-2H3; assay: Inhibition of beta-hexosaminidase in anti-DNP IgE sensitized rat RBL2H3 cells after 10 mins; type: functional, cell-based; conditions: RBL-2H3, 10 min; method in brief: as §1
[4] = tested on: RBL-2H3; assay: Inhibition of anti-DNP IgE-induced IL4 production in rat RBL2H3 cells after 4 hrs by ELISA; type: functional, cell-based; conditions: RBL-2H3, 4 h; method in brief: as §2
[5] = tested on: Mus musculus; assay: Antiallergic activity in ddY mouse ear at 200 mg/kg, po by passive cutaneous anaphylaxis reaction; type: functional

| SMILES | inhibition at 100 µM [1] | also measured |
| --- | --- | --- |
| CCC(O)c1cc(OC)c2c(c1)OCO2 (configuration not stated) | 1.2% |  |
| COC(=O)c1cc2c([nH]c3ccccc32)c([C@@H](O)CO)n1 [DICHOTOMINE C] | 89.2% | IC50 [2]: 19 µM; IC50 [3]: 62 µM; IC50 [4]: 15 µM |
| COc1cc(C(=O)O)ccc1O [VANILLIC ACID] | 8.4% |  |
| COc1cc(C(C)=O)ccc1O [APOCYNIN] | 2.3% |  |
| COc1ccc(CCC(=O)O)cc1OC | 2.3% |  |
| CN1CCC(=C2c3ccccc3CC(=O)c3sccc32)CC1 [KETOTIFEN FUMARATE] |  | IC50 [3]: 220 µM |
| C[C@H](O)c1nc(C(=O)O)cc2c1[nH]c1ccccc12 [DICHOTOMINE A] | 5.9% |  |
| O=Cc1ccc(CO)[nH]1 | 8.5% |  |
| COc1cc(C=O)ccc1O [VANILLIN] | 5.9% |  |
| COc1ccc(/C=C/C(=O)Nc2ccccc2C(=O)O)cc1OC [TRANILAST] |  | IC50 [3]: 490 µM; inhibition in vivo at 200 mg/kg [5]: 72.4% |
| O=Cc1ccc(CO)o1 [AES-103] | 3.4% |  |
| CCCCOC(=O)c1cc2c([nH]c3ccccc32)c([C@@H](O)CO)n1 [DICHOTOMINE D] | 11.2% |  |
| O=C(O)c1cc2c([nH]c3ccccc32)c([C@@H](O)CO)n1 [DICHOTOMINE B] | 1.2% |  |
